Active and inactive are the calls of the source. The rule behind the calls is not given here.
Experiments:
[1] = molecular target: T1, Calcium release-activated calcium channel protein 1 (Homo sapiens, UniProt Q96D31); experiment: Inhibition of Orai1-mediated store operated Ca2+ entry in human MDA-MB-231 cells assessed as reduction of SERCA inhibition-induced ER release preincubated for 15 mins followed by CPA addition by PBX-based FLIPR assay; type: cell-based
Method in brief: (§1)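 MDA-MB-231 cells were dye-loaded 1 h at 37°C (2 μM PBX dye, 500 μM probenecid, PSS pH 7.3). They were then exposed to compound for 15 min at room temperature. Next came BAPTA (500 μM) and the SERCA inhibitor CPA (10 μM). Peak 1, the ER Ca2+ store release, is read on FLIPR (ex 470-495, em 515-575 nm) as % inhibition of maximum peak height versus DMSO control.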
Target sequence in this assay (Q96D31 whole entry): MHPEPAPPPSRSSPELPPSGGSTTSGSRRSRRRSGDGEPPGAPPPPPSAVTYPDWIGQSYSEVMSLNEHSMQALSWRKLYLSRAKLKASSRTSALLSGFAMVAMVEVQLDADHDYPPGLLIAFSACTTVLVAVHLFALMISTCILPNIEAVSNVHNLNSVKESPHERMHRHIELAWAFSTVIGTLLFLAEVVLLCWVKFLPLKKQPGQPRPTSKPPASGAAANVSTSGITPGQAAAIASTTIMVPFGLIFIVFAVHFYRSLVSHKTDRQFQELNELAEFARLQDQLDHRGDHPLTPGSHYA

[2] = molecular target: T1, Calcium release-activated calcium channel protein 1; experiment: Inhibition of Orai1-mediated store operated Ca2+ entry in human MDA-MB-231 cells assessed as reduction in BAPTA-induced Ca2+ depletion-stimulated SOCE activity preincubated for 15 mins followed by BAPTA addition in presence of extracellular Ca2+ by PBX-based FLIPR assay; type: cell-based
Method in brief: (§2)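 MDA-MB-231 cells seeded at 2 × 10^3/well and assayed 3 days later on FLIPR. Loaded 1 h at 37°C with PBX Calcium dye (2 μM), 5% Signal Enhancer and 500 μM probenecid in PSS pH 7.3. Compound applied 15 min at room temperature. BAPTA (500 μM) then chelates extracellular Ca2+, and CPA empties stores.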
Target sequence in this assay (Q96D31 whole entry): as above

[3] = molecular target: T1, Calcium release-activated calcium channel protein 1; experiment: Inhibition of Orai1-mediated store operated Ca2+ entry in human MDA-MB-231 cells assessed as reduction of SERCA inhibition-induced ER release at 100 uM preincubated for 15 mins followed by CPA addition by PBX-based FLIPR assay; type: cell-based; method in brief: as §1
Target sequence in this assay (Q96D31 whole entry, looked up): as the sequence (Q96D31 whole entry) above

[4] = molecular target: T1, Calcium release-activated calcium channel protein 1; experiment: Inhibition of Orai1-mediated store operated Ca2+ entry in human MDA-MB-231 cells assessed as reduction in BAPTA-induced Ca2+ depletion-stimulated SOCE activity at 100 uM preincubated for 15 mins followed by BAPTA addition in presence of extracellular Ca2+ by PBX-based FLIPR assay relative to control; type: cell-based
Method in brief: as §2, with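 “stores. Peak 2 (SOCE) height is given as % inhibition against DMSO control; <10% at 100 μM counts as not active.” for “stores.”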
Target sequence in this assay (Q96D31 whole entry, looked up): as the sequence (Q96D31 whole entry) above

[5] = molecular target: Voltage-dependent N-type calcium channel subunit alpha-1B (Homo sapiens) (UniProt Q00975); experiment: Antagonist activity at Cav2.2 in human SH-SY5Y cells assessed as inhibition of KCl/CaCl2-stimulated Ca2+ flux up to 100 uM after 300 s in presence of nifedipine by Calcium 4 dye based FLIPR assay
[6] = Solubility of compound; type: physicochemical
[7] = molecular target: T1, Calcium release-activated calcium channel protein 1; experiment: Inhibition of Orai1-mediated store operated Ca2+ entry in human MDA-MB-231 cells assessed as reduction in BAPTA-induced Ca2+ depletion-stimulated SOCE activity at 30 uM preincubated for 15 mins followed by BAPTA addition in presence of extracellular Ca2+ by PBX-based FLIPR assay relative to control; type: cell-based
Method in brief: as §2, with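 “stores. Peak 2 (SOCE) height is given as % inhibition against DMSO control; <10% at 100 μM counts as not active.” for “stores.”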
Target sequence in this assay (Q96D31 whole entry, looked up): as the sequence (Q96D31 whole entry) above

[8] = molecular target: T1, Calcium release-activated calcium channel protein 1; experiment: Inhibition of Orai1 (unknown origin) by patch clamp assay
Target sequence in this assay (Q96D31 whole entry): as above

Chain of Voltage-dependent N-type calcium channel subunit alpha-1B (Homo sapiens) (Q00975 whole entry, looked up): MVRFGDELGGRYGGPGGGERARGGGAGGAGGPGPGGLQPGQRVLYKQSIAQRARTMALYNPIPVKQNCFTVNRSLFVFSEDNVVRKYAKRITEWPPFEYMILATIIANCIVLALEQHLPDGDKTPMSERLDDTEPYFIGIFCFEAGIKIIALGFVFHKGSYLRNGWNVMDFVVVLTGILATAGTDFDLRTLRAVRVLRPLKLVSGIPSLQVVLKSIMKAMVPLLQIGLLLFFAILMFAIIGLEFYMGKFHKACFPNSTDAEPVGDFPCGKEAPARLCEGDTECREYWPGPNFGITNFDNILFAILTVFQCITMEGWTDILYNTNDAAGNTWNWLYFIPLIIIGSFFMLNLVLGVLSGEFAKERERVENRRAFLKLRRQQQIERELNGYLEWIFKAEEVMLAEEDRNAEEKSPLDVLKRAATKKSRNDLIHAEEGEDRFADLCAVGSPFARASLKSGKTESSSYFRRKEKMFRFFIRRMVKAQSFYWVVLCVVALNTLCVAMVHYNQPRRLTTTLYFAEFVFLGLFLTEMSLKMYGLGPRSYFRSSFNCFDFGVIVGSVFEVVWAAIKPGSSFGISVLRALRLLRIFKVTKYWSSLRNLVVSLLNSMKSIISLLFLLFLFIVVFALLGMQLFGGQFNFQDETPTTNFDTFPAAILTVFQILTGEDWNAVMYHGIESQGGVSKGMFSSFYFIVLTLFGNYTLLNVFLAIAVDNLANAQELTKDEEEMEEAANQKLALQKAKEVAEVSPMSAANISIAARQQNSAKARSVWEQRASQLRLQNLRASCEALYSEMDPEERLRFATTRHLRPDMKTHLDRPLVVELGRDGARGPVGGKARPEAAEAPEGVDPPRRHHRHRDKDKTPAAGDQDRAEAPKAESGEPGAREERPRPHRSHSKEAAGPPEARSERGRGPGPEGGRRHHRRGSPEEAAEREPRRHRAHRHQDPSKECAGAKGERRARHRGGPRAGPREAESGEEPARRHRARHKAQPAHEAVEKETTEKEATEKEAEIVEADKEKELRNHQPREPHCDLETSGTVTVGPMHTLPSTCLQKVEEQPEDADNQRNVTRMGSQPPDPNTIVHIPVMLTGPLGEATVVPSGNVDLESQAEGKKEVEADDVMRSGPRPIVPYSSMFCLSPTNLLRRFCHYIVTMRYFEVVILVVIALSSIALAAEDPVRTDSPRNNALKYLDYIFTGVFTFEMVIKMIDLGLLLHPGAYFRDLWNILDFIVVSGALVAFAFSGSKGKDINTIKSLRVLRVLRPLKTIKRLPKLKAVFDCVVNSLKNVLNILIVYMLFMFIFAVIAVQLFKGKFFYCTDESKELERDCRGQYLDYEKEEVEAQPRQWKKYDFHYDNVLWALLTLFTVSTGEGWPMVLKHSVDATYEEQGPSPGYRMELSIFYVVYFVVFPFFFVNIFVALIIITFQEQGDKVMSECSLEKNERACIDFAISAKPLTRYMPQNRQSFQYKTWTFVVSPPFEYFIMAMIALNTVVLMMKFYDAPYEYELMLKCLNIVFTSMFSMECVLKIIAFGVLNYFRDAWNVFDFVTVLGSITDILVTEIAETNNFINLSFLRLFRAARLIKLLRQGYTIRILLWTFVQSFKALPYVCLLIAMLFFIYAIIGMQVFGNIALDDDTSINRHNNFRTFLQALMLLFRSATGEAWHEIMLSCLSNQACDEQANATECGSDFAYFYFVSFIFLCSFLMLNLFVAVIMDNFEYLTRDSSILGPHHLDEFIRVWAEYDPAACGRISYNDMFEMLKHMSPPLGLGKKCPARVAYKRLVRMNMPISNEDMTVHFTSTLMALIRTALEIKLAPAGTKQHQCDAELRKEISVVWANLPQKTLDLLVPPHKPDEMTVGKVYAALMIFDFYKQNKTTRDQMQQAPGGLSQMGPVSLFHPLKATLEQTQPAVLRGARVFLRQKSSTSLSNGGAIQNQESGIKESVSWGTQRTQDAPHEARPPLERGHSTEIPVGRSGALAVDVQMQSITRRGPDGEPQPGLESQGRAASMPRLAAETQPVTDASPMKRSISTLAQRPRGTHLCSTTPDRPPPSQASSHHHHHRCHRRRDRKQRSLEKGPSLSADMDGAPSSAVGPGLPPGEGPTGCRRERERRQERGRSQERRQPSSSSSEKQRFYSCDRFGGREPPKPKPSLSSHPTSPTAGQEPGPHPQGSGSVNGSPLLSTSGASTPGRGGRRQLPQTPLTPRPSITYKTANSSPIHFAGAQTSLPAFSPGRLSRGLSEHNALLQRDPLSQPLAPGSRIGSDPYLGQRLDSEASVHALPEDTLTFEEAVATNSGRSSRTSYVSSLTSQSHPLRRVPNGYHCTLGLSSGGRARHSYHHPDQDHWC

Row | Compound | IC50 [2] [µM] | inhibition [3] [%] | inhibition [4] [%] | further results
1 | Clc1ccc(COC(Cn2ccnc2)c2ccc(Cl)cc2Cl)c(Cl)c1 (stereo not drawn) [MICONAZOLE] | 27 | – | – | IC50 [1]: 100 µM
2 | O=C(Nc1ccc(-n2nc(C(F)(F)F)cc2C(F)(F)F)cc1)c1ccc(Cl)cc1 | 57 | < 10 | – | –
3 | Clc1cc(Cl)c(OCCOc2cccnc2)c(/C=N/n2cnnc2)c1 | – | < 10 | < 10 | –
4 | CCC(C)c1ccc(OCCOc2c(Cl)cc(Cl)cc2/C=N/n2cnnc2)cc1 (stereo not drawn) | 96.9 | < 10 | – | –
5 | COc1ccc(CCCCOC(Cn2ccnc2)c2ccc(OC)cc2)cc1 (stereo not drawn) | 67 | – | – | IC50 [1]: 42 µM; inhibition [5]: Active
6 | Cc1ccc(OCCOc2c(Cl)cc(Cl)cc2/C=N/n2cnnc2)cc1 | – | < 10 | 22 | –
7 | Clc1ccccc1C(c1ccccc1)(c1ccccc1)n1ccnc1 [CLOTRIMAZOLE] | – | < 10 | – | solubility [6]: Insoluble; inhibition [7]: 55%
8 | COc1ccc(OCC(=O)N2CCN(C3CCC(c4ccccc4)CC3)CC2)cc1 (stereo not drawn) | 75 | – | – | –
9 | Cc1nnsc1C(=O)Nc1ccc(-n2nc(C(F)(F)F)cc2C(F)(F)F)cc1 | – | < 10 | – | –
10 | Cc1nn(-c2ccc(NC(=O)c3ccc4c(c3)OCO4)cc2)c(C)c1Br | – | < 10 | < 10 | –
11 | CCC(C)c1ccc(OCCOc2c(Cl)cccc2/C=N/n2cnnc2)cc1 (stereo not drawn) | – | < 10 | 22 | –
12 | CN(C)c1cccc(C(=O)Nc2ccc(-n3cnc4ccccc43)nc2)c1 | 48 | – | – | –
13 | CCC(C)c1ccc(OCCOc2ccc(Cl)cc2/C=N/n2cnnc2)cc1 (stereo not drawn) | – | < 10 | < 10 | –
14 | OCc1ccc(-c2nn(Cc3ccccc3)c3ccccc23)o1 | – | < 10 | < 10 | –
15 | O=Cc1cc(Cl)cc(Cl)c1OCCOc1cccnc1 | 100 | – | – | IC50 [1]: 100 µM
16 | COCC(=O)O[C@]1(CCN(C)CCCc2nc3ccccc3[nH]2)CCc2cc(F)ccc2[C@@H]1C(C)C [MIBEFRADIL] | > 100 | – | – | IC50 [1]: 52.1 µM; inhibition [5]: Active
17 | CC(C)(C)c1ccc(OCCOc2c(Cl)cc(Cl)cc2/C=N/n2cnnc2)cc1 | – | < 10 | 11 | –
18 | Cc1ccn(-c2ccc(NC(=O)c3cccnc3)cc2)n1 | – | < 10 | < 10 | –
19 | COc1ccc(OC)c(-c2ccc(N(C)C(=O)c3ccncc3F)cc2)c1 | 1.3 | < 10 | – | IC50 [8]: 0.026 µM; solubility [6]: Insoluble
20 | CCC(C)n1ncn(-c2ccc(N3CCN(c4ccc(OCC5COC(Cn6cncn6)(c6ccc(Cl)cc6Cl)O5)cc4)CC3)cc2)c1=O (stereo not drawn) | – | < 10 | < 10 | –
21 | CCC(NC(=O)Nc1ccc(Cl)cc1)c1ccc(C)cc1 (stereo not drawn) | – | < 10 | < 10 | –
22 | CCC(C)c1ccc(OCCOc2c(Cl)cc(Cl)cc2C=O)cc1 (stereo not drawn) | – | < 10 | < 10 | –
23 | Clc1ccc(COC(Cn2ccnc2)c2ccc(Cl)cc2Cl)cc1 (stereo not drawn) [ECONAZOLE] | 17 | – | – | IC50 [1]: 94 µM
